In ChEMBL document CHEMBL1145978, “New N-n-propyl-substituted 3-aryl- and 3-cyclohexylpiperidines as partial agonists at the D4 dopamine receptor” (J Med Chem, 2003) one finds Ki data, which are given here for 10 compounds.

In assay [1] the target is T1, D(2) dopamine receptor (Bos taurus, UniProt P20288). In words: Affinity for Dopamine receptor D2 using [3H]-YM-09151-2 was carried out on bovine striatal membrane preparations. On the set-up: species or system Striatum. The method in brief:
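Competition binding on bovine striatal membranes: homogenised in Tris 50, EDTA 1, CaCl2 1.5, MgCl2 4, KCl 5, NaCl 120 mM, pH 7.4; centrifuged 48 000 g, 20 min, 4 °C, washed, used at ~1.25 mg wet tissue/mL. 0.1 nM [3H]-YM-09-151-2 (Kd 0.4 nM), 60 min at 30 °C, duplicates; nonspecific with 2 mM DA; vacuum filtration; Ki from IC50.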

A further assay concerns the target D(1A) dopamine receptor (Bos taurus, UniProt Q95136). The experiment in a line: Affinity for Dopamine receptor D1 using [3H]SCH-23390 was carried out on bovine retinal membrane preparations. On the set-up: species or system Retina. The method, boiled down: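 Bovine retinal membranes were homogenized in Tris 50 mM, EDTA 1, CaCl2 1.5, MgCl2 4, KCl 5, NaCl 120 mM, pH 7.4, and used at about 4 mg wet tissue/mL. They were incubated with 0.5 nM [3H]-SCH23390 for 20 min at 30 °C, in duplicate. Nonspecific binding was set with 2 mM DA, and bound ligand was separated by vacuum filtration. Ki was derived from IC50 using Kd 2 nM.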

Assay [2] concerns the target T1, D(2) dopamine receptor. In words: Affinity for Dopamine receptor D2 using [3H]YM-09151-2 was carried out on bovine retinal membrane preparations (low-affinity). Also on record: species or system Retina. The method in brief:
(§1)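 Retinal membranes were prepared in Tris/EDTA/Ca/Mg/K/NaCl saline, pH 7.4, at about 4 mg wet tissue/mL. They were incubated with 0.1 nM [3H]-YM-09-151-2 at 30 °C for 60 min, in duplicate, with 2 mM DA defining nonspecific binding, followed by rapid filtration. Displacement curves were fitted to a two-site model, giving high- and low-affinity Ki from IC50 using Kd 0.4 nM.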

Assay [3] addresses T1, D(2) dopamine receptor. In words: Affinity for Dopamine receptor D2 using [3H]YM-09151-2 was carried out on bovine retinal membrane preparations (high-affinity). On the set-up: species or system Retina. The method in brief:
as §1

T1 sequence (P20288 whole entry): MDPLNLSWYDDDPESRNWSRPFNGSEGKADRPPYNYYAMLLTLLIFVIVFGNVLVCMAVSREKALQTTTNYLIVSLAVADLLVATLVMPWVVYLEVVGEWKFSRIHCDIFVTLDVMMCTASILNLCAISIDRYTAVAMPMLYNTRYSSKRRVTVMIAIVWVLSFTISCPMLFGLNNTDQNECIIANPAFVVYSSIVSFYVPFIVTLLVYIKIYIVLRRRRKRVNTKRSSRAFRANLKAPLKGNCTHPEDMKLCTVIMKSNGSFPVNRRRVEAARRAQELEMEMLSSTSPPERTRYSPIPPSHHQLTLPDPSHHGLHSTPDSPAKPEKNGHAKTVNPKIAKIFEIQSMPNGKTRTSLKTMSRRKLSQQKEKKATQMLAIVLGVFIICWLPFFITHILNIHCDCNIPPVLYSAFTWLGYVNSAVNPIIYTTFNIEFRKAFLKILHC
D(1A) dopamine receptor, sequence (Q95136 whole entry): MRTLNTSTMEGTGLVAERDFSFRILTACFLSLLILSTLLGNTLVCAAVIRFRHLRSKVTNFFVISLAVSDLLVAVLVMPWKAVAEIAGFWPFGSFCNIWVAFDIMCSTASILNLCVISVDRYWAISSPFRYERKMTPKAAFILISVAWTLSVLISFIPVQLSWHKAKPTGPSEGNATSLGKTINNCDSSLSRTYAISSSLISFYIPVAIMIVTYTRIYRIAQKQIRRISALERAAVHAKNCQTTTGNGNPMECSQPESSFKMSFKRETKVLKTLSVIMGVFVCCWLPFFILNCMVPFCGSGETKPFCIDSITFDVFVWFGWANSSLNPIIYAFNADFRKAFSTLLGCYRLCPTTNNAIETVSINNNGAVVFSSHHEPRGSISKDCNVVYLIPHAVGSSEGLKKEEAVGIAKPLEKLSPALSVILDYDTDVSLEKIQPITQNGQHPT

As to `CCCN1CCCC(C2CCCCC2C)C1` (centres undefined), the inhibitory constant (Ki) on D(2) dopamine receptor [1] is 0.42 µM; on D(1A) dopamine receptor it was greater than 10 µM; at D(2) dopamine receptor [2], 43.2 µM; at D(2) dopamine receptor [3] it was 26 nM.

In the case of `CCCN1CCCC(C2CCCCC2)C1` (centres undefined), the Ki on D(2) dopamine receptor [1] is 14.4 µM; at D(1A) dopamine receptor, greater than 10 µM; at D(2) dopamine receptor [2] it was 24.9 µM; on D(2) dopamine receptor [3], 4 nM.

As to `CCCN1CCCC(c2ccc(C)cc2)C1` (centres undefined), the inhibition constant (Ki) on D(2) dopamine receptor [1] is 13.8 µM; at D(1A) dopamine receptor, greater than 10 µM; at D(2) dopamine receptor [2], 35.4 µM; at D(2) dopamine receptor [3], 44 nM.

Consider `CCCN1CCCC(c2cccc(C)c2)C1` (centres undefined), for which the Ki was greater than 10 µM at D(1A) dopamine receptor, 15.9 µM at D(2) dopamine receptor [2] and 42 nM at D(2) dopamine receptor [3].

Consider `CCCN1CCCC(c2ccccc2)C1` (centres undefined), for which the Ki on D(2) dopamine receptor [1] was 10.8 µM; at D(1A) dopamine receptor, greater than 10 µM; on D(2) dopamine receptor [2] it was 43.7 µM; on D(2) dopamine receptor [3], 39 nM.

For `CCCN1CCCC(C2CCC(C)CC2)C1` (centres undefined), the Ki on D(2) dopamine receptor [1] was 20 µM; at D(1A) dopamine receptor it was greater than 10 µM; at D(2) dopamine receptor [2], 64 µM; on D(2) dopamine receptor [3], 4 nM.

Turning to `CCCN1CCCC(C2CCCC(C)C2)C1` (centres undefined), the Ki is 10 µM at D(2) dopamine receptor [1], greater than 10 µM at D(1A) dopamine receptor, 27 µM at D(2) dopamine receptor [2] and 5 nM at D(2) dopamine receptor [3].

With `CCCN1CCCC(c2ccccc2C)C1` (centres undefined), the Ki was 1.51 µM at D(2) dopamine receptor [1], greater than 10 µM on D(1A) dopamine receptor, 26.7 µM on D(2) dopamine receptor [2] and 449 nM on D(2) dopamine receptor [3].

In the case of `CCCN1CCCC(c2ccc(C)c(C)c2)C1` (centres undefined), the inhibitory constant (Ki) is 8.1 µM at D(2) dopamine receptor [1], greater than 10 µM on D(1A) dopamine receptor, 7.6 µM on D(2) dopamine receptor [2] and 27 nM on D(2) dopamine receptor [3].

With `Cc1cccc(C(=O)NCN2CCN(c3ccccc3C#N)CC2)c1` [PD-168,077], the inhibition constant (Ki) on D(2) dopamine receptor [1] was 18.3 µM; on D(1A) dopamine receptor, greater than 10 µM; on D(2) dopamine receptor [2], 6.3 µM; on D(2) dopamine receptor [3], 25 nM.

The term Ki denotes a dissociation constant, usually derived from enzyme kinetics or from competition with a known ligand.
